Experimental findings from the EternaBench riboswitch data are described below.

The test system of the series is MS2 coat protein. Put plainly: apparent Kd, MS2 coat protein; higher = weaker binding; RNA-MaP array; FMN 200 µM where present. In short, it runs like this: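 Designs were transcribed by stalled E. coli RNA polymerase on Illumina sequencing-chip clusters. They were titrated with SNAP-549-labelled MS2 coat protein from 0.7 or 1.5 nM, doubling to 3 µM, in 100 mM Tris-HCl pH 7.5, 80 mM KCl, 4 mM MgCl2, BSA, DTT, yeast tRNA and Tween-20, without and then with constant ligand. The apparent Kd is the median of filtered per-cluster fits after normalisation of green signal to red-channel RNA signal and control-cluster median Fmax.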

The mark [1] stands for this setting: designed as: OFF switch for flavin mononucleotide, no ligand.
Where [2] appears, read: ligand present: flavin mononucleotide, designed as: OFF switch for flavin mononucleotide.
Where [3] appears, read: designed as: ON switch for flavin mononucleotide, no ligand.
Setting [4] is: ligand present: flavin mononucleotide, designed as: ON switch for flavin mononucleotide.

Usually apparent Kd stands for a dissociation constant that holds for the conditions of the assay. “GAGAAGUCAGGAUAUGCUGCUCGUCACUUGCGUGAUGAGUAGCAGAAGGGACAUGAGGAUCACCCAUGUAAAGA”: the “apparent Kd” value by setting is: under setting [1], 51.2 nM; under setting [2], 64.5 nM.
Turning to “UGUCGGAGCAGAGGAUAUGACAUGAGGAUCACCCAUGUAUGAACCAAUAGCUGGAAACAGCAAUGUAAGAAGGCUGCUCCGACA”, the “apparent Kd” value is, setting by setting: under setting [1], 5.98 nM; under setting [2], 6.79 nM.
For the sequence “AAACACGGACAUGAGGAUCACCCAUGUGGCGAAAGCCUUGGGAGAAGGCCGUAUGCAAAGCAUACGGAGGAUAUCCAUACCGUG”, the “apparent Kd” value is, setting by setting: under setting [3], 18.1 nM; under setting [4], 6.34 nM.
As to “GCUUGUGUUGAGGAUAUGCGCCGGCUCGCUGGCGCAGAAGGCGGCACAUGAGGAUCACCCAUGUCAGUUCGCGA”, the “apparent Kd” value was found to be 27.5 nM under setting [1] and 255 nM under setting [2].
The corresponding values for “GAUAAUAUAGGAUAUACAUGAGGAUCACCCAUGUCCCGAUAUUAGGAGGACCUCCUCGGUAGAAGGAUAUGUGC” are 129 nM and 131 nM.
On the same counts, the results for “AUACCACGAGGAUAUCGUCUAUAAUACAUGAGGAUCACCCAUGUUAUAUCUGUAAUGUUUCGAGAAGGCGUGUUUU” are 17.5 nM and 14.2 nM.
On the same counts, the results for “GGAUUUACUGAGGAUAUUGCAUUACCCGAUUGAUAAGAAGGCAGAACAUGAGGAUCACCCAUGUGGGUAGUCAA” are 17.4 nM and 16.4 nM.
For the sequence “GGCGAACAGGCUAACAUGAGGAUCACCCAUGUGGACUCAUGCGAGGAUAUCGGGAAGGAGGAUUCCGAGAAGGUGCGGUGAGCC”, the “apparent Kd” value under setting [3] came out at 788 nM and the “apparent Kd” value under setting [4] came to 304 nM.
On the same counts, the results for “GUCAUCUCAUGAGGAUAUGCUCGGGUUUCCCGAGCAGAAGGCAUGUCAUACAUGAGGAUCACCCAUGUUGACAUUAAGAUUGUA” are 4.78 nM and 5.04 nM.
On the same counts, the results for “AAAACAUGAGGAUCACCCAUGUAAAGAUCGGUUAAUAGAGGUGAGGAUAUACGAACUUAAAGGUAGUAGAAGGCACUGGGUACA” are 47.1 nM and 35.5 nM.
Regarding “CAGUCUACAGGAUAUACAUGAGGAUCACCCAUGUGUAUCAACCUUCUGUAAUCCUCAUGUAGAAGGGUAGACUG”, the “apparent Kd” value under setting [1] is 16.3 nM and the “apparent Kd” value under setting [2] came out at 13.7 nM.
In the case of “CGGCGGAAAGGAUAUGCAGUUAUAUCAAAAUGUGGGCCACGACAUGAGGAUCACCCAUGUAGAAGGUUCAGCCG”, the “apparent Kd” value came to 16 nM under setting [1] and 13.4 nM under setting [2].
The corresponding values for “CUGUUAUAGGUCCAGAAUUACAACAUGAGGAUCACCCAUGUGCAGGAUAUCGGGUUAAUAAACGACGAGAAGGGCAUAGUCACG” are 35.6 nM and 104 nM.
Consider “GGCUAGUCAGGAUAUACGAACAUGUCAAAAGACGUGAAGGGACAUGAGGAUCACCCAUGUAGAAGGGACUAGCC”, for which the “apparent Kd” value is, setting by setting: under setting [1], 22.8 nM; under setting [2], 182 nM.
In the case of “GAUCGUAUCCUAGGAUAUUCAUAAAACAUGAGGAUCACCCAUGUUAACUUGGGAGAAGGAGGAUACGAUCAACAGCGAAAGCUG”, the “apparent Kd” value under setting [3] stood at 7.35 nM and the “apparent Kd” value under setting [4] was 5.09 nM.
Consider “GUGACGAUGUAAGGAUAUGCUGAGGAAUACUCAGCAGAAGGUACAUGAGGAUCACCCAUGUAACGUCACAAUAAUAAUAAUAAU”, for which the “apparent Kd” value is 13.3 nM under setting [1] and 24.1 nM under setting [2].
On the same counts, the results for “CACGUACAUGAGGAUCACCCAUGUUAGGAUAUGCCGGGUAAGAGAAAACUAAAAAUCCGUAGAAGGGACGAAAC” are 34.1 nM and 33.8 nM.
In the case of “CUAGCUAUCGGAGGAUAUUCAUACCGGAAACGGACAUGAGGAUCACCCAUGUGGCGAAAGCCAUGGGAGAAGGCCGAUAGCUAG”, the “apparent Kd” value reads like this: under setting [3], 1640 nM; under setting [4], 133 nM.
On to “CCCUGAUCGAGAGGUAGGAGUGGUAGAAGGCGACCGGUGCCAGAUGACAUGAGGAUCACCCAUGUCGAGGAUAUACCACAGAAU”, for which the “apparent Kd” value reads like this: under setting [1], 7.6 nM; under setting [2], 11.5 nM.
For the sequence “UCUACAUAAAUUCAUCAAUACAGAAAGGAUAUGAAAUACAUGAGGAUCACCCAUGUUCAUGGGAAUUAGAAGGUUCAAUUAGCC”, the “apparent Kd” value is, setting by setting: under setting [1], 133 nM; under setting [2], 84.6 nM.
For “GUGCAUUCGUAGAAGGGUGACAUGAGGAUCACCCAUGUGCGCUGGGCUCGGGAUGCAUCAGCGCCACAGGAUAUACGAAGCACC”, the “apparent Kd” value under setting [3] turned out to be 117 nM and the “apparent Kd” value under setting [4] stood at 106 nM.
In the case of “AAAAAACAUGAGGAUCACCCAUGUGAGGAUAUCCAAAAGUUAAAGAAAAAGACGAAAAGGAGAAGGCGCAAAAA”, the “apparent Kd” value by setting is: under setting [1], 109 nM; under setting [2], 82 nM.
Turning to “GACAUGAGGAUCACCCAUGUCCAACCAGAAGGCCAGAAACCAGGCCCUUGUAUCGGGCUUGGGAUGGAGGAUAUGGGCGCCGAA”, the “apparent Kd” value was found to be 61.4 nM under setting [3] and 31.6 nM under setting [4].
On to “UUAUGAGAGCAGGAUAUCUUAUUUUUUUUUUAUAGAGAAGGGCUCACAUGAGGAUCACCCAUGUGGUCCUAGAU”, for which the “apparent Kd” value came to 32.5 nM under setting [1] and 52.5 nM under setting [2].
Regarding “GCAUGAGACUAAGGAUAUGAUGUACCUAUAUGUGACAUGAGGAUCACCCAUGUGGUAAGUAUGAUUCAGAAGGUAGAGAUAUGC”, the “apparent Kd” value runs as follows: under setting [3], 67.8 nM; under setting [4], 28.3 nM.
For “CUCCUGUAAGGAUAUCUGACAAGUGACGAAAGUCACAGUUCAGAGAAGGUACAUGAGGAUCACCCAUGUAGAAC”, the “apparent Kd” value reads like this: under setting [1], 32.2 nM; under setting [2], 139 nM.
Turning to “GGCUCAUUGACAUUAAUGUGCAGACAGGAUAUCCACCGCGGUUCCUACAUGAGGAUCACCCAUGUGGAGAAGGGUCGCUAAUGG”, the “apparent Kd” value was 16.1 nM under setting [1] and 43.6 nM under setting [2].
Turning to “AGUGUCAUCGAGAAGGCCUCAACAUGAGGAUCACCCAUGUUGUUACAUGGGAGGAUAUCGAUGAUACAGCUACGUUUCGUAGCA”, the “apparent Kd” value reads like this: under setting [3], 1010 nM; under setting [4], 137 nM.
In the case of “UAAUAUUUAUGAUAUUAUGACAGUAGAAGGCUAUACAUGUUGAUACAUGAGGAUCACCCAUGUAUAGAGGAUAUAUACAUAUAU”, the “apparent Kd” value under setting [1] is 681 nM and the “apparent Kd” value under setting [2] was 315 nM.
For the sequence “CGAGGACAUGAGGAUCACCCAUGUAGCUACAAAAUGCAGCGACAGGAUAUCCUCUGGUUCCCAUAGGAGAAGGGUCAAACCUUG”, the “apparent Kd” value under setting [3] was determined as 26.8 nM and the “apparent Kd” value under setting [4] was determined as 47.5 nM.
In the case of “UUGAUAUUGUAAGGAUAUACUCUGUGAUGAAGAGUAGAAGGUACUUACAUGAGGAUCACCCAUGUUUAACGAGAUACUAAUCGU”, the “apparent Kd” value is, setting by setting: under setting [3], 48.9 nM; under setting [4], 20 nM.
With “GCGAAGAACGAGAAGGCCACUACAUGAGGAUCACCCAUGUCGUGGAGUAUUGGAGGAUAUCGAUCGGCGUCUCAUGAGGACAUA”, the “apparent Kd” value under setting [1] is 5.73 nM and the “apparent Kd” value under setting [2] was determined as 5.61 nM.
For “CGCAAGGAUACAUGAGGAUCACCCAUGUCAGAAAGGGUAAUCAGAAGGUACAAUUAGAGAUAGAGUAAGGAUAUGAAAUUUGCG”, the “apparent Kd” value under setting [3] was determined as 966 nM and the “apparent Kd” value under setting [4] came out at 313 nM.
The corresponding values for “AGCUAGUACCGAGGAUAUACGUACAUGAGGAUCACCCAUGUAUACAUGAAUUAAUGAGACUACAUGUAGAAGGCGGUACUAGCA” are 51.4 nM and 14.2 nM.
The corresponding values for “GCGAGCAUACAGAAGGGAUCGUCGUCGCGGCUGUCAGGAUAUGUAGCUUGGCCUAAACAUGAGGAUCACCCAUGUAUAAUGCUA” are 111 nM and 18.6 nM.
“GACUUGCGCACAGGAUAUCCACAGAGCGGACGUGGAGAAGGGUGACAUGAGGAUCACCCAUGUACGUAAGUCUGGAUCACUUCC”: the “apparent Kd” value runs as follows: under setting [3], 29.4 nM; under setting [4], 26.1 nM.
As to “UUUUUGUGAGGAUAUACGUAGUAGAACAAUAGUACUACUACGUAGAAGGCACAUGAGGAUCACCCAUGUUCCUC”, the “apparent Kd” value came out at 47.6 nM under setting [1] and 339 nM under setting [2].
Consider “UGUCGGAUGUAGAAGGGUAGUACAUGAGGAUCACCCAUGUUAACAUGGAAUACAGGAUAUGCGUAUAGUUUUUAUUAAAUUAUA”, for which the “apparent Kd” value turned out to be 108 nM under setting [1] and 44.3 nM under setting [2].
Take “GGAUAGGACAGAGGAUAUACGUGCUAGAGAUACUAGCAAAAUUUCCUCACAUGAGGAUCACCCAUGUAGAAGGCUGUCCUCUCG”: the “apparent Kd” value is, setting by setting: under setting [1], 18 nM; under setting [2], 409 nM.
For “GCAUAUAUAUAAGGAUAUGCAUCACUGAGAAAUUUAGUGAGGAAGAUCACAUGAGGAUCACCCAUGUAGAAGGUAUAUAUGUGC”, the “apparent Kd” value by setting is: under setting [1], 8.18 nM; under setting [2], 46 nM.
Take “AAUUCACAUGAGGAUCACCCAUGUGAGGAUAUGGUUUCGCUGGCCGUAGCCAGUGGAACCAGAAGGCGCGUGAU”: the “apparent Kd” value under setting [1] is 56.5 nM and the “apparent Kd” value under setting [2] worked out at 65.2 nM.
The corresponding values for “GUGUACAGAGGAUAUACAUGGGCAUGAAAACAUGCAUCUUCACAUGAGGAUCACCCAUGUAGAAGGCUGUACAC” are 24.6 nM and 16.9 nM.
In the case of “GCGCAUUUUAGAUUUAUAUAAUUUUCAGAAGGUGAAUAGUCGACAUGAGGAUCACCCAUGUAUUUCAAGGAUAUGAUUUAGCGC”, the “apparent Kd” value runs as follows: under setting [3], 68.6 nM; under setting [4], 13 nM.
As to “UCCUGGCGAGGAUAUACAAAGUUUUUCACGUUUUGUUACGAACAUGAGGAUCACCCAUGUAGAAGGUGCUACUG”, the “apparent Kd” value was 116 nM under setting [1] and 103 nM under setting [2].
On the same counts, the results for “UCAUACAUGACAUGACAUGAGGAUCACCCAUGUCCAUGUUACAAGGAUAUGUACAUGAAACAUGUACAGAAGGUGUAUUGGACU” are 15.4 nM and 29.4 nM.
Consider “GAUUCGCGUGAGAAGGACAUGAGGAUCACCCAUGUAGGAUAUCACGGUCCUUAGAGGAUUUCAAACCGUACUGGGUCAUAGUGU”, for which the “apparent Kd” value came out at 15.2 nM under setting [3] and 6.7 nM under setting [4].
For the sequence “AGGUGAGCCGUCAGGAUAUGCGUUCCGUAGGGUCAGCAGAAGGGACAUGAGGAUCACCCAUGUUUCGCACGUGG”, the “apparent Kd” value runs as follows: under setting [1], 34.2 nM; under setting [2], 71.1 nM.
The corresponding values for “UUUAUUUCGGCAGGAUAUACAUGUAUAUAUAUUCCCUCAUAUCUUAUUACAUGAGGAUCACCCAUGUAGAAGGGCCUUCUUCUC” are 206 nM and 160 nM.
